pIC50: −log10 of the molar value. Calls of active or inactive are those of the source. The rule behind the calls is not given here.
What was measured:
[1] = biological target: T1, 17-beta-hydroxysteroid dehydrogenase type 1 (Homo sapiens, UniProt P14061); assay: Inhibition of human placental 17beta-HSD1 using estrone substrate
T1 sequence (P14061 whole entry): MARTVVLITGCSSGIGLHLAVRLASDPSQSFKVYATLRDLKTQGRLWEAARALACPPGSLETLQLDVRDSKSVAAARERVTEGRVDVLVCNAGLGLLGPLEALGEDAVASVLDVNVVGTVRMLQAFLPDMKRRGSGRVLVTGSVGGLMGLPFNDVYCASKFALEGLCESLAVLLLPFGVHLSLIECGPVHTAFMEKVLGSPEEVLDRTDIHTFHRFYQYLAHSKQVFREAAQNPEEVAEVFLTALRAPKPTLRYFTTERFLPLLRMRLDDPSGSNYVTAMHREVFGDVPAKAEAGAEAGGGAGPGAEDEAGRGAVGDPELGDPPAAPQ
Procedure, shortened: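 Cytosolic fraction of human placenta incubated at 37 °C with NADH (500 µM) and inhibitor in 50 mM phosphate buffer, 20% glycerol, 1 mM EDTA, DMSO 1% final. Started with unlabelled plus [3H]-E1 (500 nM final); stopped after 10 min with HgCl2, extracted into diethylether. E1/E2 separated by HPLC with radio detection.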

[2] = biological target: Estrogen receptor beta (Homo sapiens) (UniProt Q92731); assay: Displacement of [2,4,6,7-3H]17beta-estradiol from human recombinant ERbeta receptor relative to 17-beta-estradiol
Sequence of Estrogen receptor beta (Homo sapiens) (Q92731 whole entry): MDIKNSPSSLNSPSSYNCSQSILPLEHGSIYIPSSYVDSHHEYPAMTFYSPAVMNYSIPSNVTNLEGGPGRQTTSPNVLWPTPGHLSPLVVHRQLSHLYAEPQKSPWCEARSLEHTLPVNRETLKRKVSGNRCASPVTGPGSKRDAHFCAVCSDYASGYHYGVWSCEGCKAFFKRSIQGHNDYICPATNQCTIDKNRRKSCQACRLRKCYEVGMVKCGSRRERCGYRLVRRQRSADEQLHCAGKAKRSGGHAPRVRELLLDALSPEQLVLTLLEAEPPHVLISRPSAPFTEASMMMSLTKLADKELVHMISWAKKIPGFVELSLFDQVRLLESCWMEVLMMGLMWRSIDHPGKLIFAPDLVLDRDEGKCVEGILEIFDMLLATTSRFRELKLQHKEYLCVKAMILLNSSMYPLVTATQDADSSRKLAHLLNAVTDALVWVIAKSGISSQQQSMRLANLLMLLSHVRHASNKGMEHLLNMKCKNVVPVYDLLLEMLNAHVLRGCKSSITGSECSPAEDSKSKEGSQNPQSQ
Procedure, shortened: (§1)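 ERα or ERβ (0.25 pmol) incubated with [2,4,6,7-3H]-E2 (10 nM) and test compound, 1 h, room temperature, 5% DMSO final. Non-specific binding with diethylstilbestrol (10 µM). Bound complexes captured on hydroxyapatite, washed, resuspended in ethanol and counted by liquid scintillation. RBA derived from inhibitor and E2 concentrations displacing 50% of bound labelled E2.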

Homo sapiens = organism: Homo sapiens; assay: Selectivity ratio of IC50 for human 17beta-HSD2 to IC50 for human 17beta-HSD1
Procedure, shortened: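 Selectivity factor computed as IC50 for placental microsomal 17β-HSD2 (E2 500 nM, NAD+ 1500 µM) divided by IC50 for placental cytosolic 17β-HSD1 (E1 500 nM, NADH 500 µM).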

[3] = biological target: T2, Estrogen receptor (Homo sapiens) (UniProt P03372); assay: Displacement of [2,4,6,7-3H]17beta-estradiol from human recombinant ERalpha receptor relative to 17-beta-estradiol; procedure, shortened: as §1
T2 sequence (whole entry): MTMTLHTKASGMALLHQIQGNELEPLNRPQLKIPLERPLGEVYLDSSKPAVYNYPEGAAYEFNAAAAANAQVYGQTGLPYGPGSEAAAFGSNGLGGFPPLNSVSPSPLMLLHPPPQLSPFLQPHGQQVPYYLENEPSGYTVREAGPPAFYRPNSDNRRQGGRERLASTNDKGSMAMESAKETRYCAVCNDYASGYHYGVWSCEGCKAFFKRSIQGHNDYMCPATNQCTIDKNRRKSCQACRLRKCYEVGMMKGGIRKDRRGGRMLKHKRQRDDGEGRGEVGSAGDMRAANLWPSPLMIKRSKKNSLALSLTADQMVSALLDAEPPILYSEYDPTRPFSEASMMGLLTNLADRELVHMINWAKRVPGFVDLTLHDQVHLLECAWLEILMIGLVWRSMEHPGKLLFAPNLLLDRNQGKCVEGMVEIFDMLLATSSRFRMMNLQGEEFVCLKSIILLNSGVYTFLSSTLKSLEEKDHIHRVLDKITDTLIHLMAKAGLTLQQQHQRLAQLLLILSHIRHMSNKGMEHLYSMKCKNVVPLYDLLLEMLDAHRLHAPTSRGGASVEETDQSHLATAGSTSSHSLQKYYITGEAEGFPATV

[4] = biological target: T3, 17-beta-hydroxysteroid dehydrogenase type 2 (Homo sapiens, UniProt P37059); assay: Inhibition of human placental 17beta-HSD2 using 17-beta-estradiol substrate
T3 sequence (P37059 whole entry): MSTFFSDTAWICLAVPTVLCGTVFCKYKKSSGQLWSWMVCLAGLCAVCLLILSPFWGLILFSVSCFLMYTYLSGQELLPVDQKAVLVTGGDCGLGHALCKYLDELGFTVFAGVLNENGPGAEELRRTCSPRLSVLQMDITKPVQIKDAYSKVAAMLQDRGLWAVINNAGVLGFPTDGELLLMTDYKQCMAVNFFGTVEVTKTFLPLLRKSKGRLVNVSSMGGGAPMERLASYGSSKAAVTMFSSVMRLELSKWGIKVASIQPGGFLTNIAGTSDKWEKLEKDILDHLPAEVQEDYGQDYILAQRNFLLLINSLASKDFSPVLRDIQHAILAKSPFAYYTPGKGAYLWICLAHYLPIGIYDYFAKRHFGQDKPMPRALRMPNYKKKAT
Procedure, shortened: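 Human placental microsomal fraction incubated 20 min at 37 °C with NAD+ (1500 µM), test compound and unlabelled plus [3H]-E2 (500 nM final). Extraction and HPLC with radio detection as for 17β-HSD1. Conversion = AUC(E1)/[AUC(E1)+AUC(E2)] × 100.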

[5] = biological target: T1, 17-beta-hydroxysteroid dehydrogenase type 1; assay: Inhibition of 17-beta-HSD1-mediated 17-beta-estradiol formation in human T47D cells; format: cell-based
Procedure, shortened: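 T47D cells, which express both 17β-HSD1 and 17β-HSD2, were kept in RPMI 1640 with 10% FCS at 37 °C, 5% CO₂. They were seeded in DMEM with FCS, then after 24 h switched to serum-free DMEM. Test compound was added in DMSO (1% final) and pre-incubated 30 min. Unlabelled plus [³H]-E1 (50 nM final) was added for 2.5 h. Steroids were extracted with ether, and E2 formed was quantified by HPLC with radiodetection.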

[6] = Apparent permeability across human Caco-2 cells; format: ADME, cell-based
Procedure, shortened: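 Caco-2 monolayers cultured 10 days at higher seeding density; cassette dosing with four reference compounds; donor concentration 50 µM in 0.2 M MES pH 6.5 with 1% ethanol or DMSO. Acceptor sampled at 0, 60, 120, 180 min, donor at 0 and 180 min; LC/MS/MS analysis; triplicate runs; monolayer integrity by TEER and lucifer yellow.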

T47D = assay: Estrogenic effect in human T47D cells assessed as stimulation of cell proliferation at 100 nM by MTT assay; format: functional, cell-based
Procedure, shortened: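 T-47D cells grown 48 h in phenol red-free RPMI 1640 with 5% DCC-FCS, then treated with compound at 100 nM final (ethanol 1% final). E2 0.1 nM as positive control, ethanol as negative control. Medium and additives renewed every 2–3 days; after 8 days MTT reduction read at 590 nm. Stimulation = (proliferation relative to control set at 1, minus 1) × 100%.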

pIC50 [1] | RBA [2] [%] | Ratio IC50 (Homo sapiens) | RBA [3] [%] | pIC50 [4] | pIC50 [5] | Papp [6] [nm/s] | SMILES | Activity (T47D)
6.08 | 0.01 | 9 | 0.01 | 5.14 | – | – | Oc1ccc(-c2cn(-c3cccc(O)c3)nn2)cc1 | –
5.73 | 0.01 | 0.1 | 0.01 | 6.60 | – | – | Oc1ccc(-c2coc(-c3cccc(O)c3)n2)cc1 | –
5.88 | < 0.01 | 6 | < 0.01 | 5.09 | – | – | Oc1ccc(-n2cc(-c3cccc(O)c3)nn2)cc1 | –
5.79 | < 0.01 | 0.2 | 0.01 | 6.57 | – | – | Oc1ccc(-c2cc(-c3cccc(O)c3)on2)cc1 | –
6.51 | 0.5 | 56 | 0.01 | 4.76 | 6.42 | 79 | Oc1ccc(-c2cnc(-c3cccc(O)c3)o2)cc1 | inactive

Source: ChEMBL document CHEMBL1150770, “Design, synthesis and biological evaluation of bis(hydroxyphenyl) azoles as potent and selective non-steroidal inhibitors of 17beta-hydroxysteroid dehydrogenase type 1 (17beta-HSD1) for the treatment of estrogen-dependent diseases” (Bioorg Med Chem, 2008)
